pEC50, pIC50: −log10 of the molar value. The source made the active and inactive calls. The calls are words filed in the database; no cut-off is given here.
How the values were obtained:
[1] = Stimulation of rabbit muscle actin polymerization by centrifugation assay; type: tissue-based, Oryctolagus cuniculus, Muscle tissue
Method in brief: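 Purified rabbit muscle actin with drug under nonpolymerizing conditions (no exogenous K+). Polymer was separated by centrifugation and supernatant protein measured. EC50 is the concentration reducing supernatant protein by 50% compared with a drug-free control. Three independent experiments were averaged. Total incubation plus processing time was 2.5 h.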

[2] = system: Salmonella enterica subsp. enterica; assay: Antimicrobial activity against Salmonella choleraesuis subsp. choleraesuis ATCC 14028 by standard paper sensitivity disk-agar plate method; type: functional, organism-based
Method in brief: (§1)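 Paper disks of 6 mm diameter placed on seeded agar plates; activity assessed by standard disk-agar sensitivity method.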

CA46 [3] = assay: Antiproliferative activity against human CA46 cells after 24 hrs; type: functional, cell-based; settings: CA46, 24 h
Method in brief: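 CA46 Burkitt lymphoma cells are a suspension line. They were grown 24 h at 37 °C with drug, and cell number was the read-out. IC50 is the concentration giving 50% growth inhibition.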

PtK2 [4] = assay: Effect on actin cytoskeleton in rat kangaroo PtK2 cells assessed as hairy appearance at 10 uM after 24 hrs by immunofluorescence analysis; type: functional, cell-based; settings: Potorous tridactylus
Method in brief: (§2)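 PtK2 cells were treated 24 h at 37 °C, then stained with FITC-anti-β-actin antibody (clone Ac-15) and DAPI. Cells were viewed under a 40× oil objective. FITC-phalloidin staining was also used.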

PtK2 [5] = assay: Effect on actin cytoskeleton in rat kangaroo PtK2 cells assessed as hairy appearance at 3 uM after 24 hrs by immunofluorescence analysis; type: functional, cell-based; settings: Potorous tridactylus; method in brief: as §2
Staphylococcus aureus = assay: Antimicrobial activity against Staphylococcus aureus ATCC 12600 by standard paper sensitivity disk-agar plate method; type: functional, organism-based; method in brief: as §1
Bacillus subtilis = assay: Antimicrobial activity against Bacillus subtilis ATCC 6051 by standard paper sensitivity disk-agar plate method; type: functional, organism-based
Method in brief: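 Paper disk on agar, disk diameter 6 mm.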

[6] = Antiproliferative activity against human NCI60 cells; type: functional
PtK2 [7] = assay: Effect on actin cytoskeleton in rat kangaroo PtK2 cells assessed as increase in binucleated cells at 0.3 to 3 uM after 24 hrs by immunofluorescence analysis; type: functional, cell-based; settings: Potorous tridactylus; method in brief: as §2
Pseudomonas aeruginosa = assay: Antimicrobial activity against Pseudomonas aeruginosa ATCC 10145 by standard paper sensitivity disk-agar plate method; type: functional, organism-based; method in brief: as §1
[8] = Antiproliferative activity against rat kangaroo PtK2 cells after 48 hrs; type: cell-based; settings: Potorous tridactylus, PtK2, 48 h
Method in brief: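 PtK2 kidney cells (Potorous tridactylis) are an attached line. They were exposed to drug for 48 h, and cell protein was the read-out of growth. IC50 was taken from the concentration response.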

PtK2 [9] = assay: Effect on actin cytoskeleton in rat kangaroo PtK2 cells assessed as increase in binucleated cells at 1 to 10 uM after 24 hrs by immunofluorescence analysis; type: functional, cell-based; settings: Potorous tridactylus; method in brief: as §2
Candida albicans [10] = assay: Antimicrobial activity against Candida albicans ATCC 14053 at 100 ug/disk by standard paper sensitivity disk-agar plate method; type: functional; settings: read-out: IZ
Method in brief: (§3)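 Agar disk diffusion with paper disks 6 mm in diameter, dose per disk as in line.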

Oryctolagus cuniculus [11] = organism: Oryctolagus cuniculus; assay: Displacement of FITC-phalloidin from rabbit muscle actin polymer pretreated prior to FITC-phalloidin addition by fluorescence analysis; settings: Muscle tissue
PtK2 [12] = assay: Effect on actin cytoskeleton in rat kangaroo PtK2 cells assessed as thickening in microfilament at 0.3 uM after 24 hrs by immunofluorescence analysis relative to untreated control; type: functional, cell-based; settings: Potorous tridactylus; method in brief: as §2
PtK2 [13] = assay: Effect on actin cytoskeleton in rat kangaroo PtK2 cells assessed as thickening in microfilament at 1.0 uM after 24 hrs by immunofluorescence analysis relative to untreated control; type: functional, cell-based; settings: Potorous tridactylus; method in brief: as §2
[14] = Displacement of FITC-phalloidin from rabbit muscle actin polymer after 1 hr by fluorescence analysis; type: tissue-based, Oryctolagus cuniculus, Muscle tissue
Method in brief: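 Rabbit muscle actin and FITC-phalloidin were incubated 1 h at 22 °C in monomer buffer with 2 µL PIB per 100 µL. Drugs in DMSO were added for another 1 h at 22 °C, then the mixture was centrifuged and supernatant fluorescence read. EC50 is the concentration giving 50% of the maximal phalloidin-induced increase.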

Candida albicans [15] = assay: Antimicrobial activity against Candida albicans ATCC 14053 at 10 ug/disk by standard paper sensitivity disk-agar plate method; type: functional; settings: read-out: IZ; method in brief: as §3
CA46 [16] = assay: Ratio of IC50 for rat kangaroo Ptk2 cells to IC50 for human CA46 cells
Oryctolagus cuniculus [17] = organism: Oryctolagus cuniculus; assay: Stimulation of rabbit muscle actin polymerization assessed as light scattering at 10 to 50 uM by fluorimetry; settings: Muscle tissue
Method in brief: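 90° light scattering at 400 nm, 22 °C. Background read for 3 min, then drug in DMSO added, mixed, and followed about 15 min. PIB (2.5 M KCl, 100 mM MgCl2, 50 mM ATP) used as reference inducer.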

Escherichia coli = assay: Antimicrobial activity against Escherichia coli ATCC 1775 by standard paper sensitivity disk-agar plate method; type: functional, organism-based; method in brief: as §1
CA46 [18] = assay: Cell cycle arrest in human CA46 cells assessed as accumulation at G2/M phase at 0.2 uM after 24 hrs using propidium iodide labeling by flow cytometry; type: functional
Oryctolagus cuniculus [19] = organism: Oryctolagus cuniculus; assay: Stimulation of rabbit muscle actin polymerization by electron microscopy; settings: Muscle tissue
Method in brief: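 Samples of purified rabbit muscle actin with drug were examined by electron microscopy for filaments, in parallel with K+-induced controls. Low-speed centrifugation (20000g, 30 min, 22 °C) was used to test for bundled polymer.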

PtK2 [20] = assay: Effect on actin cytoskeleton in rat kangaroo PtK2 cells assessed as retracted cytoplasm and spiky appearance at 3 uM after 24 hrs by immunofluorescence analysis; type: functional, cell-based; settings: Potorous tridactylus; method in brief: as §2
PtK2 [21] = assay: Effect on actin cytoskeleton in rat kangaroo PtK2 cells assessed as reorganization and hypernucleation of actin assembly at 0.03 uM after 24 hrs by immunofluorescence analysis; type: functional, cell-based; settings: Potorous tridactylus; method in brief: as §2
CA46 [22] = assay: Cell cycle arrest in human CA46 cells assessed as accumulation at G2/M phase at 1.0 uM after 24 hrs using propidium iodide labeling by flow cytometry; type: functional
Method in brief: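 CA46 human Burkitt lymphoma cells were treated with the drug for 24 h. Cellular DNA content was then labelled with propidium iodide and measured by flow cytometry. The read-out was the percentage of cells in G2/M phase, compared against an untreated control.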

Row | Structure (SMILES) | pEC50 [1] | pIC50 (CA46 [3]) | Activity (PtK2 [4]) | Activity (PtK2 [5]) | Activity (PtK2 [7]) | pIC50 [8] | Activity (PtK2 [9]) | Activity (PtK2 [12]) | Activity (PtK2 [13]) | pEC50 [14] | Activity (Oryctolagus cuniculus [17]) | other results
1 | CC(=O)O[C@@H]1c2nc(cs2)C(=O)O[C@@H](CCCC(C)(Cl)Cl)[C@H](C)C(=O)O[C@@H](C(C)(C)O)c2nc(cs2)C(=O)OC1(C)C [HECTOCHLORIN] | 4.70 | 7.70 | Active | Active | Active | 6.52 | Active | Active | Active | < 4.22 | Active | Activity [2]: inactive; Activity (Staphylococcus aureus): inactive; Activity (Bacillus subtilis): inactive; GI50 [6]: 5100 nM; Activity (Pseudomonas aeruginosa): inactive; zone of inhibition at 100 µg/disc (Candida albicans [10]): 16 mm; Activity (Oryctolagus cuniculus [11]): inactive; zone of inhibition at 10 µg/disc (Candida albicans [15]): 11 mm; Ratio IC50 (CA46 [16]): 10; Activity (Escherichia coli): inactive; Activity (CA46 [18]): 37%; Activity (Oryctolagus cuniculus [19]): inactive
2 | C/C1=C\[C@H](C)C[C@H](C)OC(=O)C[C@H](c2ccc(O)cc2)NC(=O)[C@@H](Cc2c(Br)[nH]c3ccccc23)N(C)C(=O)[C@H](C)NC(=O)[C@@H](C)C1 [JASPAMIDE] | – | 7.52 | – | – | Active | 6.52 | Active | – | – | 5.19 | Active | Activity (PtK2 [20]): Active; Activity (PtK2 [21]): Active
3 | CC(C)[C@@H]1NC(=O)CNC(=O)[C@@H]2CSC(=N2)[C@H](C(C)(C)O)OC(=O)C(C)(C)[C@H](CCCC(C)(Cl)Cl)OC(=O)c2csc1n2 [LYNGBYABELLIN B] | < 4.30 | 7.00 | Active | Active | Active | 6.00 | Active | Active | Active | – | – | Activity (CA46 [22]): 28%
